# Key:
# Type in all cases: functional
# [1] = system: Streptococcus pneumoniae; assay: Antimicrobial activity against Streptococcus pneumoniae 8 expressing inducible ermB after 20 hrs by agar dilution method; settings: Streptococcus pneumoniae, 20 h; read-out: MIC
# Summary of the method: (§1)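 Streptococci, H. influenzae and M. catarrhalis were precultured on blood agar plates. Suspensions of about 10⁶ CFU/ml were inoculated onto sensitivity disk agar supplemented with 5% horse blood and incubated at 37 °C for 20 h. MIC was read as the lowest drug concentration with no visible growth.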
# [2] = system: Streptococcus pneumoniae; assay: Antimicrobial activity against Streptococcus pneumoniae 9 expressing mefA after 20 hrs by agar dilution method; settings: Streptococcus pneumoniae, 20 h; read-out: MIC; summary of the method: as §1
# [3] = system: Streptococcus pneumoniae; assay: Antimicrobial activity against Streptococcus pneumoniae 10 expressing mefA after 20 hrs by agar dilution method; settings: Streptococcus pneumoniae, 20 h; read-out: MIC; summary of the method: as §1
# [4] = system: Streptococcus pyogenes; assay: Antimicrobial activity against drug-susceptible Streptococcus pyogenes 1 after 20 hrs by agar dilution method; settings: Streptococcus pyogenes, 20 h; read-out: MIC; summary of the method: as §1
# [5] = system: Streptococcus pyogenes; assay: Antimicrobial activity against Streptococcus pyogenes 2 constitutively expressing ermB after 20 hrs by agar dilution method; summary of the method: as §1
# [6] = system: Streptococcus pyogenes; assay: Antimicrobial activity against Streptococcus pyogenes 3 expressing mefA after 20 hrs by agar dilution method; settings: Streptococcus pyogenes, 20 h; read-out: MIC; summary of the method: as §1
# [7] = system: Moraxella catarrhalis; assay: Antimicrobial activity against drug-susceptible Moraxella catarrhalis 1 after 20 hrs by agar dilution method; settings: Moraxella catarrhalis, 20 h; read-out: MIC; summary of the method: as §1
# [8] = system: Moraxella catarrhalis; assay: Antimicrobial activity against drug-susceptible Moraxella catarrhalis 2 after 20 hrs by agar dilution method; settings: Moraxella catarrhalis, 20 h; read-out: MIC; summary of the method: as §1
# [9] = system: Haemophilus influenzae; assay: Antimicrobial activity against drug-susceptible Haemophilus influenzae 1 after 20 hrs by agar dilution method; settings: Haemophilus influenzae, 20 h; read-out: MIC; summary of the method: as §1
# [10] = system: Haemophilus influenzae; assay: Antimicrobial activity against drug-susceptible Haemophilus influenzae 2 after 20 hrs by agar dilution method; settings: Haemophilus influenzae, 20 h; read-out: MIC; summary of the method: as §1
# [11] = system: Haemophilus influenzae; assay: Antimicrobial activity against drug-susceptible Haemophilus influenzae 3 after 20 hrs by agar dilution method; settings: Haemophilus influenzae, 20 h; read-out: MIC; summary of the method: as §1
# [12] = system: Haemophilus influenzae; assay: Antimicrobial activity against drug-susceptible Haemophilus influenzae 4 after 20 hrs by agar dilution method; settings: Haemophilus influenzae, 20 h; read-out: MIC; summary of the method: as §1
# [13] = system: Staphylococcus aureus; assay: Antimicrobial activity against drug-susceptible Staphylococcus aureus 209P JC-1 after 20 hrs by agar dilution method; settings: Staphylococcus aureus, 209P, 20 h; read-out: MIC
# Summary of the method: (§2)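 Agar dilution MIC. S. aureus seed culture was grown in sensitivity test broth. Cell suspension (about 10⁶ CFU/ml) was inoculated onto sensitivity disk agar with 5% horse blood and incubated at 37 °C for 20 h. MIC was the lowest drug concentration that prevented visible growth.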
# [14] = system: Staphylococcus aureus; assay: Antimicrobial activity against drug-susceptible Staphylococcus aureus 2 after 20 hrs by agar dilution method; settings: Staphylococcus aureus, 20 h; read-out: MIC; summary of the method: as §2
# [15] = system: Staphylococcus aureus; assay: Antimicrobial activity against drug-susceptible Staphylococcus aureus 3 after 20 hrs by agar dilution method; settings: Staphylococcus aureus, 20 h; read-out: MIC; summary of the method: as §2
# [16] = system: Staphylococcus aureus; assay: Antimicrobial activity against Staphylococcus aureus 4 constitutively expressing ermA after 20 hrs by agar dilution method; summary of the method: as §2
# [17] = system: Staphylococcus aureus; assay: Antimicrobial activity against Staphylococcus aureus 5 expressing inducible ermB after 20 hrs by agar dilution method; settings: Staphylococcus aureus, 20 h; read-out: MIC; summary of the method: as §2
# [18] = system: Streptococcus pneumoniae; assay: Antimicrobial activity against drug-susceptible Streptococcus pneumoniae DP1 Type1 after 20 hrs by agar dilution method; settings: Streptococcus pneumoniae, 20 h; read-out: MIC; summary of the method: as §1
# [19] = system: Streptococcus pneumoniae; assay: Antimicrobial activity against drug-susceptible Streptococcus pneumoniae 2 after 20 hrs by agar dilution method; settings: Streptococcus pneumoniae, 20 h; read-out: MIC; summary of the method: as §1
# [20] = system: Streptococcus pneumoniae; assay: Antimicrobial activity against Streptococcus pneumoniae 5 constitutively expressing ermB/mefA after 20 hrs by agar dilution method; settings: Streptococcus pneumoniae, 20 h; read-out: MIC; summary of the method: as §1
# [21] = system: Streptococcus pneumoniae; assay: Antimicrobial activity against Streptococcus pneumoniae 6 constitutively expressing ermB after 20 hrs by agar dilution method; settings: Streptococcus pneumoniae, 20 h; read-out: MIC; summary of the method: as §1
# [22] = system: Streptococcus pneumoniae; assay: Antimicrobial activity against Streptococcus pneumoniae 7 expressing inducible ermB after 20 hrs by agar dilution method; settings: Streptococcus pneumoniae, 20 h; read-out: MIC; summary of the method: as §1
# [23] = system: Staphylococcus aureus; assay: Antimicrobial activity against Staphylococcus aureus 6 expressing inducible ermB after 20 hrs by agar dilution method; summary of the method: as §2
SMILES,MIC [1] [µg/mL],MIC [2] [µg/mL],MIC [3] [µg/mL],MIC [4] [µg/mL],MIC [5] [µg/mL],MIC [6] [µg/mL],MIC [7] [µg/mL],MIC [8] [µg/mL],MIC [9] [µg/mL],MIC [10] [µg/mL],MIC [11] [µg/mL],MIC [12] [µg/mL],MIC [13] [µg/mL],MIC [14] [µg/mL],MIC [15] [µg/mL],MIC [16] [µg/mL],MIC [17] [µg/mL],MIC [18] [µg/mL],MIC [19] [µg/mL],MIC [20] [µg/mL],other results
CCOC(=O)[C@H]1[C@H](C)O[C@@H](O[C@H]2[C@H](N(C)C)[C@@H](O)[C@H](O[C@H]3[C@@H](CC=O)C[C@@H](C)[C@@H](OC(C)=O)CN(CCCCc4ccccc4)C[C@@H](C)NC(=O)C[C@@H](OC(=O)CC)[C@@H]3OC)O[C@@H]2C)C[C@@]1(C)OC(C)=O,32,1,1,0.5,> 128,1,1,1,> 128,4,16,16,1,4,2,> 128,1,0.5,1,> 128,MIC [21]: > 128 µg/mL; MIC [22]: 32 µg/mL; MIC [23]: 2 µg/mL
CCOC(=O)[C@H]1[C@H](C)O[C@@H](O[C@H]2[C@H](N(C)C)[C@@H](O)[C@H](O[C@H]3[C@@H](CC=O)C[C@@H](C)[C@@H](O)CN(CCCCc4ccccc4)CCCNC(=O)C[C@@H](OC(=O)CC)[C@@H]3OC)O[C@@H]2C)C[C@@]1(C)OC(C)=O,16,0.25,0.25,0.13,> 128,0.5,0.13,0.25,8,0.5,2,4,0.25,1,0.25,> 128,0.25,0.13,0.25,> 128,MIC [21]: > 128 µg/mL; MIC [22]: 16 µg/mL; MIC [23]: 0.5 µg/mL
CCOC(=O)[C@H]1[C@H](C)O[C@@H](O[C@H]2[C@H](N(C)C)[C@@H](O)[C@H](O[C@H]3[C@@H](CC=O)C[C@@H](C)[C@@H](OC(C)=O)CN(C)CCN(CCCCc4ccccc4)C(=O)C[C@@H](OC(=O)CC)[C@@H]3OC)O[C@@H]2C)C[C@@]1(C)OC(C)=O,16,0.5,0.5,0.5,> 128,2,1,2,> 128,8,> 128,16,1,2,1,> 128,0.5,0.13,0.5,> 128,MIC [21]: > 128 µg/mL; MIC [22]: 16 µg/mL; MIC [23]: 1 µg/mL
CCOC(=O)[C@H]1[C@H](C)O[C@@H](O[C@H]2[C@H](N(C)C)[C@@H](O)[C@H](O[C@H]3[C@@H](CC=O)C[C@@H](C)[C@@H](O)CN(CCCCc4ccccc4)CCCCNC(=O)C[C@@H](OC(=O)CC)[C@@H]3OC)O[C@@H]2C)C[C@@]1(C)OC(C)=O,8,0.13,0.13,0.06,> 128,0.25,0.13,0.25,16,1,4,8,0.25,1,0.5,> 128,0.25,0.13,0.25,> 128,MIC [21]: > 128 µg/mL; MIC [22]: 8 µg/mL; MIC [23]: 1 µg/mL
